NTR1 agonist: NTR1 (human) agonism. 0.17% of 330,000 active. AID 493036. NTR1-U2OS beta-arrestin-GFP spot imaging, agonist mode. activation, % at 20 µM;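 active = activation at or above 40% of the spot to cytoplasm intensity ratio, with at least 20 cells analyzed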;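 note: 0% = DMSO without peptide and 100% = 100 nM NTR1 peptide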
Tb MetRS inh: Trypanosoma brucei MetRS inhibition. purified T. brucei MetRS, ATP depletion, Kinase-Glo luminescence. inhibition, % at 11.9 µM. 0.4% of 360,000 active;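 active = inhibition above a per-plate cutoff of the control wells' mean inhibition plus 3 SD, cut at about 5.5% in these data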;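 note: 0% = DMSO wells median and 100% = median of wells with control inhibitor compound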
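Material: parasite MetRS enzyme / Replication: singlicate, one well per compound / Signal: luminescence of leftover ATP / Schedule: 2 h aminoacylation at 25 °C after 15 min preincubation / Medium: HEPES-MgCl2-KCl buffer plus DTT, spermine, BSA, pyrophosphatase / Doses: 11.9 µM single point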
MC4R antag cAMP: human MC4R antagonism in cAMP assay; P32245; MC4R-expressing cells, MTII-stimulated cAMP, LANCE TR-FRET; inhibition, % at 6.5 µM; 0.48% of 360,000 active;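 active = inhibition above its plate's cutoff, the mean of tested wells on that plate plus 3 SD, cut at about 29% in these data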;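 note: 0% = Melanotan II alone and 100% = Melanotan II plus saturating MCL0020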
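Assay system: human MC4R-expressing U2OS cells; reagent: Melanotan II stimulation of cells; dosing: 6.5 µM single dose; timing: compound 30 min, challenge 1 h, detection 1 h; signal: TR-FRET cAMP assay; replicates: one well per compound, no replicates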
aDG glyco up: alpha-DG glycosylation activation. Pro5-aDG cells, alpha-DG glycosylation AlphaScreen (IIH6); 0% Pro5, 100% B10-LARGE cell signal. activation, % at 10 µM. 0.22% of 360,000 active;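 active = activation of at least 8% versus controls, or a plate z-score of at least 8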;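 note: Pro5 are CHO cells carrying HIG-tagged alpha-DG that lacks glycosylation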
MC4R barr agon: human MC4R agonism via beta-arrestin. P32245. U2OS MC4R beta-arrestin complementation, luminescence; percent of melanotan II response, DMSO zero. activation, % at 8.9 µM. 0.98% of 360,000 active. AID 540308;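 active = activation above a per-plate cutoff, the mean activation of sample wells on that plate plus 3 SD, cut at about 8% in these data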
H9c2 TAG inh: reduces triacylglycerol accumulation in H9c2 cells. Nile Red lipid (TAG) fluorescence; cells loaded with 200 µM oleic acid. inhibition, % at 12.5 µM. 0.66% of 230,000 active;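 active = pattern-corrected inhibition of lipid staining of at least 50% with the nuclear-stain viability signal not falling by more than 50%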;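 note: 0% = DMSO wells and 100% = triacsin C control wells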
MC4R barr conf: human MC4R beta-arrestin agonism confirmation. shares compounds with MC4R barr agon. 31% of 2,400 active. activation, % at 8.9 µM. U2OS MC4R beta-arrestin recruitment, luminescence; scaled DMSO 0%, Melanotan II 100%;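 active = mean activation across replicates above the hit cutoff set in the earlier primary screen, cut at about 8% in these data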
MOR-DOR barr ag: OPRM1-OPRD1 heterodimer agonism counter-screen; U2OS PathHunter beta-arrestin, beta-gal luminescence; percent of deltorphin B response, DMSO zero; shares compounds with MC4R barr agon; 5.8% of 2,400 active; activation, % at 9.2 µM;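 active = mean activation across replicates exceeds the hit threshold derived in the earlier primary screen, cut at about 18% in these data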;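 note: 100% = deltorphin B at 0.9 µM final and 0% = DMSO alone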
Target sequence (P35372 whole entry, looked up): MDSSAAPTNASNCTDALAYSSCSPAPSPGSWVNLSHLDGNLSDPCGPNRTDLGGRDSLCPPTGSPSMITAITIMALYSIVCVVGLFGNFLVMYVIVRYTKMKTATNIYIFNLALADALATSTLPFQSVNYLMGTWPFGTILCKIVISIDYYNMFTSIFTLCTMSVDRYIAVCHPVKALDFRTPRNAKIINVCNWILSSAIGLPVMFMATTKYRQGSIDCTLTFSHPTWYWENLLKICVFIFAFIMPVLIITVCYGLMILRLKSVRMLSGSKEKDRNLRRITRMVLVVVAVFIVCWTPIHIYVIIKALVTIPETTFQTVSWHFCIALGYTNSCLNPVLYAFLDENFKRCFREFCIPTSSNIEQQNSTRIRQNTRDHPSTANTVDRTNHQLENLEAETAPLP
Target sequence (P41143 whole entry, looked up): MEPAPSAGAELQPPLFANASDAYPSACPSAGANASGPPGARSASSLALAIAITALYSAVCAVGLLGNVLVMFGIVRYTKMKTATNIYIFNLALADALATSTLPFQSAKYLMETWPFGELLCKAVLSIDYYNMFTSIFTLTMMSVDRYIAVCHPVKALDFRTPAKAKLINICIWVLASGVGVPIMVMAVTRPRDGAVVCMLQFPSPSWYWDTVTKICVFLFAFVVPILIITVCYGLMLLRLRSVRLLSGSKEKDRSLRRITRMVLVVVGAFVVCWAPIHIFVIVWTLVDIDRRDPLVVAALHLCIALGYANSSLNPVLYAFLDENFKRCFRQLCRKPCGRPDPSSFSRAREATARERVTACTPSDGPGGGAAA
The depositor's hits bear a star; . = no result given. Hits are enriched below; roughly 2.4% of the tested compounds scored in any of these assays.

SMILES	NTR1 agonist	Tb MetRS inh	MC4R antag cAMP	aDG glyco up	MC4R barr agon	H9c2 TAG inh	MC4R barr conf	MOR-DOR barr ag
NC(Cc1ccc(C(F)(F)F)cc1)c1csc(Nc2nccc(C(F)(F)F)n2)n1 (configuration not stated)	.	0	4	0	15*	-6	17*	7
O=C(CCc1nc2ccccc2c(=O)[nH]1)OCc1ccccc1F	0	1	16	0	1	.	.	.
O=C(Nc1ccc(-c2nc3ccccc3o2)cc1)c1ccc(N2CCOCC2)c([N+](=O)[O-])c1	15	0	16	0	1	.	.	.
COc1cc(NC(=O)[C@H]2O[C@@H](n3ccc(N)nc3=O)[C@H](O)[C@@H]2O)cc(OC)c1OC	.	0	.	0	.	.	.	.
COC(=O)C1=C(C)NC(C)=C(C(=O)OC)C1C(=O)OCC(=O)NC1CCCCC1C (configuration not stated)	.	0	6	0	-3	-9	.	.
Cn1c(CNC(=O)c2ccc(Cl)c(Cl)c2)nnc1SCC(=O)Nc1sc2c(c1C#N)CCCC2	12	0	5	0	11*	6	11*	3
CCN(CC)S(=O)(=O)c1ccc(C)c(NC(=O)CSc2ncc(C(F)(F)F)cc2Cl)c1	1	-1	13	0	9.8*	.	6	4
CC(C)C[C@H]1COc2cccc(N3CCN(Cc4ccccc4F)CC3)c2S(=O)(=O)N1	.	0	.	0	.	.	.	.
COc1ccccc1CNC(=O)C1(C)CCN1C(=O)C1(c2ccccc2)CC1 (configuration not stated)	.	0	3	0	1	5	.	.
COc1ccc(Cn2c(C)c(C)c(C#N)c2NC(=O)Nc2ccc(Cl)cc2)cc1	-1	4	12	0	13*	-7	1	5
Cc1ccc(F)c(C(=O)N2CCCC(C)(C(=O)NS(=O)(=O)C3CC3)C2)c1F (configuration not stated)	.	0	1	0	1	16	.	.
COc1ccc(CN=C2NN=C(c3ccc(Cl)cc3)CS2)cc1	2	-1	13	0	-1	0	.	.
O=C(NC1CC1)c1ccc2nc([C@@H]3O[C@H](CO)[C@H](O)[C@H](O)[C@H]3O)[nH]c2c1	.	0	0	1	2	7	.	.
CC(/C=C/C=C/c1ccccc1)=N/NC(=O)CNc1ccccc1C	1	0	-14	0	14*	.	29*	10
O=C(CNC(=S)NC(=O)c1ccccc1Br)c1ccccc1	0	1	1	0	21*	.	0	4
Cn1nc(C(=O)Nc2cc(Cl)ccc2N2CCCC2)c2ccccc2c1=O	3	-1	-18	0	0	5	.	.
CCC(=O)N(Cc1ccco1)c1nc(-c2cc(OC)ccc2OC)cs1	8	0	-3	0	9.7*	-1	9.1*	5
COc1cccc(-c2cccc(-c3nc(C(=O)NCc4ccc(Oc5ccccc5)cc4)cc4c3[C@H](CCO)N(S(=O)C(C)(C)C)C4)c2)c1 (some centres not stated)	.	-1	.	1	.	.	.	.
Cc1cc(Br)cn2c(Cc3cccc(F)c3)c(-c3ccccc3)nc12	.	0	.	0	.	.	.	.
O=C(CSc1nccc(=O)[nH]1)Nc1ccc(N2CCOCC2)cc1	0	0	-1	0	-2	0	.	.
COc1ccc(C)cc1S(=O)(=O)NCC(c1ccc2c(c1)OCO2)N1CCOCC1 (configuration not stated)	0	0	12	0	-2	-8	.	.
CCCCOCCCNC(=O)C[C@@H]1C[C@@]2(C(=O)OCC)CCCC=C2N(Cc2ccc(Cl)cc2Cl)C1=O	.	-1	.	0	.	.	.	.
CNC(=O)c1c(NC(=O)c2ccc(S(=O)(=O)N3CCCC3)cc2)sc2c1CCN(C(C)C)C2	0	.	.	.	.	.	.	.
CCOc1ccc(Br)cc1S(=O)(=O)Nc1ccc(C(=O)Nc2ccc(C)cc2)cc1	2	0	6	0	10*	.	-2	5
N#Cc1c(-c2cccc(Br)c2)cc(-c2cccnc2)nc1N	8	0	9	1	32*	.	6	16
SMILES	NTR1 agonist	Tb MetRS inh	MC4R antag cAMP	aDG glyco up	MC4R barr agon	H9c2 TAG inh	MC4R barr conf	MOR-DOR barr ag
CC1=C(C(=O)N(C(C)C)C(C)C)CC(CC(=O)NC2CCCCC2)C(=O)N1Cc1ccc(F)cc1 (configuration not stated)	.	0	.	0	.	.	.	.
CC(=O)NCCNc1nc2cc(-c3cccc(Cl)c3)sc2c(=O)n1C	.	0	1	0	0	8	.	.
CCOC(=O)Cn1c(=NC(=O)c2nc3ccccc3s2)sc2cc(S(N)(=O)=O)ccc21	29	-1	28	0	12*	.	1	3
Cc1cc2nc3c(nc2cc1C)CCCC3	0	0	0	0	-2	.	.	.
COC(=O)[C@@]12C[C@@H](CC(=O)NCc3ccc(C)o3)C(=O)N(CCc3ccc(OC)c(OC)c3)C1=CCC(C)(C)C2	.	-1	.	0	.	.	.	.
CC(C)C[C@H]1CN(CCCC[C@H]2CNC(=O)C(=O)N2CCc2ccc(O)cc2)C(=O)C(=O)N1Cc1ccccc1	.	-1	.	0	.	.	.	.
Nc1nc2ncccn2c1-c1ccc(F)c(F)c1	.	0	.	0	.	.	.	.
CCCc1ccc(C(=O)Cn2nc(C(=O)O)c3ccccc3c2=O)cc1	5	0	6	0	10*	-8	4	5
COc1cccc(C=NNc2nc3ccccc3s2)c1OC	.	0	-4	0	22*	18	3	8
O=C1N/C(=N\N=C\c2cccs2)SC1Cc1ccc(Cl)c(Cl)c1 (configuration not stated)	3	0	4	0	10*	-2	-2	4
C=CCOc1ccc(/C=N/N2C(=O)C(CC(=O)Nc3ccc(F)cc3F)SC2=NC)cc1 (configuration not stated)	6	0	6	0	11*	8	0	4
O=C(CCCN1C(=O)/C(=C\c2cccs2)SC1=S)Nc1ccc(O)cc1	0	0	26	0	10*	.	16*	2
CCCCNC(=O)C1C(c2ccc(OC)cc2)=Nc2ccccc2N1C(=O)c1ccncc1 (configuration not stated)	.	-1	.	0	.	.	.	.
CCN(CC)C(=O)C1=C(C)N(Cc2ccc(C(C)(C)C)cc2)C(=O)C(CC(=O)NCc2ccco2)C1 (configuration not stated)	.	-1	10	0	1	8	.	.
COc1cccc(-c2cnc3c(NC=O)cc(-c4cccc(C(=O)N(C)C)c4)cn23)c1	.	0	-11	0	31*	150	21*	1
CCCCOc1cc(C(=O)NCCN(CC)CC)c2ccccc2n1	-1	0	11	0	-1	10	.	.

Bioassay records from PubChem.
